Consider 4 molecules from ChEMBL document CHEMBL4706770, “SD-91 as A Potent and Selective STAT3 Degrader Capable of Achieving Complete and Long-Lasting Tumor Regression” (ACS Med Chem Lett, 2021).

A short description of data set [1]: Drug metabolism in complete cell culture medium assessed as 5-amino-4-(4-(8-((5S,8S,10aR)-8-((S)-5-amino-1-(benzhydrylamino)-1,5-dioxopentan-2-ylcarbamoyl)-6-oxo-5-(5-(phosphonocarbonyl)-1H-indole-2-carboxamido)octahydropyrrolo[1,2-a][1,5]diazocin-3(4H)-yl)-8-oxooct-1-ynyl)-1-oxoisoindolin-2-yl)-5-oxopentanoic acid after 96 hrs by LC/MS/MS analysis. The procedure, abridged:
(§1)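 Parent compound incubated in the cell culture medium used for the cellular assays, with or without cells, at 37 °C. Percentages of the hydrolysis product and the glutarimide ring-opened product measured at time points up to 96 h.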

Data set [2] has as its target Signal transducer and activator of transcription 2 (Homo sapiens, UniProt P52630). Description: Binding affinity to human recombinant STAT2 assessed as dissociation constant incubated for 15 mins by biolayer interferometry. The procedure, abridged: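 Biolayer interferometry with recombinant human STAT1, STAT2, STAT3, STAT4, STAT5A, STAT5B or STAT6 proteins containing their SH2 domain. Compound run in 2× serial dilutions from 200 nM. Kd taken from steady-state fitting of equilibrium responses against concentration using a 1:1 binding model.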

The target in data set [3] is Signal transducer and activator of transcription 3 (Homo sapiens, UniProt P40763). Nature of the data set: Induction of STAT3 degradation in human SU-DHL-1 cells incubated for 4 hrs by western blot analysis. It is filed as cell-based. The procedure, abridged:
(§2)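 Cells treated 4 h with compounds across 25 nM to 100 μM; STAT proteins detected by Western blot with GAPDH as loading control; STAT3 DC50 estimated by densitometry of STAT3 relative to GAPDH. Applies to MOLM-16 for all STATs, and to SU-DHL-1 and SUP-M2 for STAT3.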

Data set [4] concerns the target Protein cereblon/Signal transducer and activator of transcription 3 (Homo sapiens, UniProt P40763+Q96SW2). Description: Protac activity at CRBN/STAT3 in human SUP-M2 cells assessed as degradation of STAT3 incubated for 4 hrs by western blot analysis. It is filed as cell-based. The procedure, abridged:
as §2

Data set [5] in a line: Drug metabolism buffer pH 4 assessed as conversion to (2-(((5S,8S,10aR)-8-(((S)-5-amino-1-(benzhydrylamino)-1,5-dioxopentan-2-yl)carbamoyl)-3-(8-(2-(2,6-dioxopiperidin-3-yl)-1-oxoisoindolin-4-yl)oct-7-ynoyl)-6-oxodecahydropyrrolo[1,2-a][1,5]diazocin-5-yl)carbamoyl)-1H-indole-5-carbonyl)phosphonic acid by measured after 96 hrs at 37 degC by LC/MS/MS analysis.
Data set [6] addresses Protein cereblon/Signal transducer and activator of transcription 4 (Homo sapiens) (UniProt Q96SW2+Q14765). Nature of the data set: Protac activity at CRBN/STAT4 in human SUP-M2 cells assessed as STAT4 degradation at 0.25 to 100 uM incubated for 4 hrs by Western blot analysis. It is filed as cell-based. The conditions noted are these: SUPM2, dose 0.25-100 µM.
Data set [7] can be described thus: Drug uptake in SCID mouse xenografted with human MOLM16 cells assessed as (2-(((5S,8S,10aR)-8-(((S)-5-amino-1-(benzhydrylamino)-1,5-dioxopentan-2-yl)carbamoyl)-3-(8-(2-(2,6-dioxopiperidin-3-yl)-1-oxoisoindolin-4-yl)oct-7-yno yl)-6-oxodecahydropyrrolo[1,2-a][1,5]diazocin-5-yl)carbamoyl)-1H-indole-5-carbonyl)phosphonic acid level in plasma at 50 mg/kg, iv measured after 24 hrs by LC-MS/MS. It is filed as ADME, organism-based. As to conditions: in vivo. The procedure, abridged:
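SCID mice bearing MOLM-16 xenografts given a single iv dose of 50 mg/kg. Concentrations of parent and hydrolysis product measured in plasma (ng/mL) and tumor tissue (ng/g) at 1, 6 and 24 h.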

Data set [8] is described as follows: Drug metabolism buffer pH 8 assessed as conversion to 5-amino-4-(4-(8-((5S,8S,10aR)-8-((S)-5-amino-1-(benzhydrylamino)-1,5-dioxopentan-2-ylcarbamoyl)-6-oxo-5-(5-(phosphonocarbonyl)-1H-indole-2-carboxamido)octahydropyrrolo[1,2-a][1,5]diazocin-3(4H)-yl)-8-oxooct-1-ynyl)-1-oxoisoindolin-2-yl)-5-oxopentanoic acid measured upto 100 hrs by LC/MS/MS analysis. The conditions noted are these: time hrs <=100. The procedure, abridged: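 Parent compound incubated in buffer at pH 4 or pH 8, at room temperature or 37 °C. Percentages of the parent, the hydrolysis product and the glutarimide ring-opened product followed over time, up to 96 h.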

The nature of data set [9]: Drug metabolism in complete cell culture medium assessed as (2-(((5S,8S,10aR)-8-(((S)-5-amino-1-(benzhydrylamino)-1,5-dioxopentan-2-yl)carbamoyl)-3-(8-(2-(2,6-dioxopiperidin-3-yl)-1-oxoisoindolin-4-yl)oct-7-ynoyl)-6-oxodecahydropyrrolo[1,2-a][1,5]diazocin-5-yl)carbamoyl)-1H-indole-5-carbonyl)phosphonic acid after 2 hrs. The procedure, abridged:
as §1

Data set [10] addresses T1, Signal transducer and activator of transcription 4 (Homo sapiens) (UniProt Q14765).
T1 sequence (whole entry): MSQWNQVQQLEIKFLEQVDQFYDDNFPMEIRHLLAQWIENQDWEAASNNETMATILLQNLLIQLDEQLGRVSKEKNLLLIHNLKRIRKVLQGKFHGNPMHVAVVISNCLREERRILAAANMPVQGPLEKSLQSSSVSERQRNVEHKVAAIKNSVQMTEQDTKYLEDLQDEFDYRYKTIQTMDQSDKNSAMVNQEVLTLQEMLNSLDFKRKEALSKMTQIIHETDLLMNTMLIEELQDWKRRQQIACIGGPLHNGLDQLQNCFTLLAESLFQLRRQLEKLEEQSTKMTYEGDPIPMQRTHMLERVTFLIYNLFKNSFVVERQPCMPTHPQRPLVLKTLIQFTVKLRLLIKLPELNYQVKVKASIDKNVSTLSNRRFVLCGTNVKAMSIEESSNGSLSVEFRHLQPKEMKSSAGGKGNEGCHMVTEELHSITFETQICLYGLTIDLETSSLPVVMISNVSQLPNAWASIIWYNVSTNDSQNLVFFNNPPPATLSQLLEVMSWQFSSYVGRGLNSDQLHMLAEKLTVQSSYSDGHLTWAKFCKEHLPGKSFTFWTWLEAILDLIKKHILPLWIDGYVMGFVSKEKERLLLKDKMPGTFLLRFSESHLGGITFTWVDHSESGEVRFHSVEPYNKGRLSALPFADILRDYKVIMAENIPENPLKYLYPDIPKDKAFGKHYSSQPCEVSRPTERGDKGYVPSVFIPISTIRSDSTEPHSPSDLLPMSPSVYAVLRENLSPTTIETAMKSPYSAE
Description: Induction of STAT4 degradation in human SUP-M2 cells at 0.25 to 100 uM incubated for 14 hrs by Western blot analysis. The conditions noted are these: SUPM2, dose 0.25-100 µM. It is filed as cell-based.

Active and inactive are the calls of the source. The rule behind the calls is not given here.

Signal transducer and activator of transcription 2, sequence (P52630 whole entry, the tested form may be a part): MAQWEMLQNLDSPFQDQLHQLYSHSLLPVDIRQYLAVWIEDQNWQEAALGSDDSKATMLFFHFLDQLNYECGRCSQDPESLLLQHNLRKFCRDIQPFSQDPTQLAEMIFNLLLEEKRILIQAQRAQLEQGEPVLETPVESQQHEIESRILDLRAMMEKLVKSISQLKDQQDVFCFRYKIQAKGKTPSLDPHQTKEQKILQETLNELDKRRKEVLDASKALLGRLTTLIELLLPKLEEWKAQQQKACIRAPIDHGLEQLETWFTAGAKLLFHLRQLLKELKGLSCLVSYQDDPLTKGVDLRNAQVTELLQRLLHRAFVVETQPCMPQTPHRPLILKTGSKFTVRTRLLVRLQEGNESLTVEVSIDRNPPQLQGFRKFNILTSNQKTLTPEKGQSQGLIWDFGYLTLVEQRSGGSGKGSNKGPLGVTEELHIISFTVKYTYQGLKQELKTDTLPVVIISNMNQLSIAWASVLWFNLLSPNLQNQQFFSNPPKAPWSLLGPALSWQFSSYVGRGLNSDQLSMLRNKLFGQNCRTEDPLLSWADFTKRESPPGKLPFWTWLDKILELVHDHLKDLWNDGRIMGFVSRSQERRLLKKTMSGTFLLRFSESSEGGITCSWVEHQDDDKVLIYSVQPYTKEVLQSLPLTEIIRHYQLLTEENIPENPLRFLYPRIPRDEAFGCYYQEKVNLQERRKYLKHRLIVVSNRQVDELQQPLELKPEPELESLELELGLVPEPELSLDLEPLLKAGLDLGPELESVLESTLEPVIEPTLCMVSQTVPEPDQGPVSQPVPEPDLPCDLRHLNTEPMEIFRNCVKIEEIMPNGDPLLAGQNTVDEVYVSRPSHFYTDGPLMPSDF
Signal transducer and activator of transcription 3, sequence (P40763 whole entry): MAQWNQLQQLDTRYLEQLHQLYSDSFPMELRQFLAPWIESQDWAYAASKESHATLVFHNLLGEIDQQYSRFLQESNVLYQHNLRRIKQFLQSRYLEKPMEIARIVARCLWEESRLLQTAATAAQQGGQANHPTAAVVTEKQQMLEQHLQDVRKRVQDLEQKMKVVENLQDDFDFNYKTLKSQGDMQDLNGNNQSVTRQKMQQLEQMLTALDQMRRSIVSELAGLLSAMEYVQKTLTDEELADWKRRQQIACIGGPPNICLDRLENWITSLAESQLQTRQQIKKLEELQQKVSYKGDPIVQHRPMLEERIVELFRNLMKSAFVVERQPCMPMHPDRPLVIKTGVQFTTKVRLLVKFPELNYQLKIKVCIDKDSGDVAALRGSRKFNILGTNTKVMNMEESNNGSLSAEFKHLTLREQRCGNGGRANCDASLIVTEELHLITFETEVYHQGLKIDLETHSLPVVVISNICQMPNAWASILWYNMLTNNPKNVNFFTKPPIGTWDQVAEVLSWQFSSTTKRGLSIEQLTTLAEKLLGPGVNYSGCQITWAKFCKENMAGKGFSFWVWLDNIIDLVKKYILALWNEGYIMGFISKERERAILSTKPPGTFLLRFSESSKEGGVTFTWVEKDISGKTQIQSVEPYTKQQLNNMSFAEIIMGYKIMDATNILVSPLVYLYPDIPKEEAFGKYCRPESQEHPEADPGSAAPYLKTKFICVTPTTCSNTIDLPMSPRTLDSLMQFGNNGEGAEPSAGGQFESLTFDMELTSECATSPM
Protein cereblon/Signal transducer and activator of transcription 3, sequence (P40763 whole entry): as above
Protein cereblon/Signal transducer and activator of transcription 3, sequence (Q96SW2 whole entry): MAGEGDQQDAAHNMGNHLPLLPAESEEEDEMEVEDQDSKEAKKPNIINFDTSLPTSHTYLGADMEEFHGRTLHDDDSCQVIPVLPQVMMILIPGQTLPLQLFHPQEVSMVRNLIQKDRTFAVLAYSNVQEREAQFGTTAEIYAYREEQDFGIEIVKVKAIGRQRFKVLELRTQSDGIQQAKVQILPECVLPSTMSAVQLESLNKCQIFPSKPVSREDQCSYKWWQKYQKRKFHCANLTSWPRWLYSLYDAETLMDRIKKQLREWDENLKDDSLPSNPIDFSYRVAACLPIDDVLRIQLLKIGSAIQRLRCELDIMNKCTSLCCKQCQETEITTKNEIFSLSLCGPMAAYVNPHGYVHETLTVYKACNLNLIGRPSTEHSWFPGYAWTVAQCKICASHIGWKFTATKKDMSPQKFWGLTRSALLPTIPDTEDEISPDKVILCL
Protein cereblon/Signal transducer and activator of transcription 4 (Homo sapiens), sequence (Q96SW2 whole entry, looked up, one chain of several): as the sequence (Q96SW2 whole entry) above

For `NC(=O)CC[C@H](NC(=O)[C@@H]1CC[C@@H]2CCN(C(=O)CCCCCC#Cc3cccc4c3CN(C3CCC(=O)NC3=O)C4=O)C[C@H](NC(=O)c3cc4cc(C(=O)P(=O)(O)O)ccc4[nH]3)C(=O)N21)C(=O)NC(c1ccccc1)c1ccccc1` (some centres not stated), the Drug metabolism in data set [1] was < 10%. Besides, in [2], the Kd was > 10 nM. In [3], this molecule registered a 50% degradation concentration (DC50) of 17 nM.
For `NC(=O)CC[C@H](NC(=O)[C@@H]1CC[C@@H]2CCN(C(=O)CCCCCC#Cc3cccc4c3CN(C3CCC(=O)NC3=O)C4=O)C[C@H](NC(=O)c3cc4cc(C(F)(F)P(=O)(O)O)ccc4[nH]3)C(=O)N21)C(=O)NC(c1ccccc1)c1ccccc1` (some centres not stated), the DC50 in data set [4] was found to be 2500 nM. Moreover, the Drug metabolism in data set [5] was 25%; in data set [1], 10%; in data set [8], “Metabolite detected”; in [9] it was 50%. In data set [6], the result was inactive. In [7], the Drug uptake is 305 ng/mL.
For `CC(=O)N1CC[C@H]2CC[C@@H](C(=O)N[C@@H](CCC(N)=O)C(=O)NC(c3ccccc3)c3ccccc3)N2C(=O)[C@@H](NC(=O)c2cc3cc(C(F)(F)P(=O)(O)O)ccc3[nH]2)C1`, the outcome in [10] was inactive.
As for `CC(=O)N1CC[C@H]2CC[C@@H](C(=O)N[C@@H](CCC(N)=O)C(=O)NC(c3ccccc3)c3ccccc3)N2C(=O)[C@@H](NC(=O)c2cc3cc(C(=O)P(=O)(O)O)ccc3[nH]2)C1`, the outcome in data set [10] was inactive.
